In ChEMBL document CHEMBL3608261, “Metabolically programmed iron chelators” (Bioorg Med Chem, 2015):
Values belong to the compound of their own block, whether it stands above or below them.

How the values were obtained:
Sapajus apella [1] = experiment: Iron clearing efficiency in bile duct cannulated Cebus apella assessed as clearance of iron in urine at 75 umol/kg, po […] relative to control; format: functional
Sapajus apella [2] = experiment: Iron clearing efficiency in bile duct cannulated Cebus apella assessed as clearance of iron at 150 umol/kg, po measured at 3 hrs intervals for up to 48 hrs relative to control; format: functional
Sapajus apella [3] = experiment: Iron clearing efficiency in bile duct cannulated Cebus apella assessed as clearance of iron in urine at 150 umol/kg, po measured at 3 hrs intervals for up to 48 hrs relative to control; format: functional
Sapajus apella [4] = experiment: Iron clearing efficiency in bile duct cannulated Cebus apella assessed as clearance of iron in feces at 150 umol/kg, po measured at 3 hrs intervals for up to 48 hrs relative to control; format: functional
Rattus norvegicus [5] = experiment: Iron clearing efficiency in bile duct cannulated Sprague-Dawley rat assessed as clearance of iron at 300 umol/kg, po measured at 3 hrs intervals for up to 48 hrs relative to control; format: functional
Method in brief: (§1)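 Non-iron-overloaded male Sprague-Dawley rats (400–450 g) with cannulated bile ducts received 300 µmol/kg po or sc. […] Bile was sampled every 3 h for up to 48 h and urine at 24 h intervals. ICE = (treated minus control iron excretion) / theoretical output (2:1 ligand:Fe) × 100 over 48 h. Mean ± SEM.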

Rattus norvegicus [6] = experiment: Iron clearing efficiency in bile duct cannulated Sprague-Dawley rat assessed as clearance of iron in urine at 300 umol/kg, po measured at 3 hrs intervals for up to 48 hrs relative to control; format: functional
Rattus norvegicus [7] = experiment: Drug metabolism in Sprague-Dawley rat pancreas assessed as (S)-4'-(HO)-DADFT-PEAA level at 300 umol/kg, sc up to 8 hrs by HPLC analysis; format: ADME, organism-based; conditions: in vivo
Method in brief: (§2)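 Male Sprague-Dawley rats (250–350 g) got a single sc dose of the monosodium salt at 300 µmol/kg, n=3 per time point. They were killed with CO2 at 0.5, 1, 2, 4 and 8 h. Citrated cardiac-puncture blood was spun to plasma, and liver, kidney, heart and pancreas were frozen. Tissue was homogenized 1:1 in water, given a methanol rinse, held 30 min at −20 °C, centrifuged and filtered. Read-out was reversed-phase HPLC, UV 310 nm.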

Rattus norvegicus [8] = experiment: Drug metabolism in Sprague-Dawley rat plasma assessed as (S)-4'-(HO)-DADFT-PEAA level at 300 umol/kg, sc after 8 hrs by HPLC analysis; format: ADME, organism-based; conditions: in vivo; method in brief: as §2
Rattus norvegicus [9] = experiment: Iron clearing efficiency in bile duct cannulated Sprague-Dawley rat assessed as clearance of iron in bile at 300 umol/kg, po measured at 3 hrs intervals for up to 48 hrs relative to control; format: functional; method in brief: as §1
Rattus norvegicus [10] = experiment: Drug metabolism in Sprague-Dawley rat kidney assessed as (S)-4'-(HO)-DADFT-PEAA level at 300 umol/kg, sc up to 8 hrs by HPLC analysis; format: ADME, organism-based; conditions: in vivo; method in brief: as §2
Sapajus apella [11] = experiment: Iron clearing efficiency in bile duct cannulated Cebus apella assessed as clearance of iron in bile at 75 umol/kg, po measured at 3 hrs intervals for up to 48 hrs relative to control; format: functional
Rattus norvegicus [12] = experiment: Drug metabolism in Sprague-Dawley rat heart assessed as (S)-4'-(HO)-DADFT-PEAA level at 300 umol/kg, sc up to 8 hrs by HPLC analysis; format: ADME, organism-based; conditions: in vivo; method in brief: as §2
Sapajus apella [13] = experiment: Iron clearing efficiency in bile duct cannulated Cebus apella assessed as clearance of iron in urine at 75 umol/kg, sc […] relative to control; format: functional
Rattus norvegicus [14] = experiment: Iron clearing efficiency in bile duct cannulated Sprague-Dawley rat assessed as clearance of iron in bile at 300 umol/kg, sc measured at 3 hrs intervals for up to 48 hrs relative to control; format: functional; method in brief: as §1
Rattus norvegicus [15] = species on record: Rattus norvegicus; experiment: Iron clearing efficiency in bile duct cannulated Sprague-Dawley rat assessed as […] for up to 48 hrs relative to control; format: functional, Urine
Sapajus apella [16] = experiment: Iron clearing efficiency in bile duct cannulated Cebus apella assessed as clearance of iron in bile at 75 umol/kg, sc measured at 3 hrs intervals for up to 48 hrs relative to control; format: functional
[17] = Performance ratio, ratio of iron clearing efficiency in […] at 75 umol/kg, po to iron clearing efficiency in bile duct cannulated Sprague-Dawley rat at 300 umol/kg, po; format: functional
Method in brief: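 Performance ratio = mean ICE in iron-overloaded Cebus apella (75 µmol/kg) divided by mean ICE in bile duct-cannulated rats (300 µmol/kg), by the same route.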

Rattus norvegicus [18] = experiment: Iron clearing efficiency in bile duct cannulated Sprague-Dawley rat assessed as clearance of iron at 150 umol/kg, sc measured at 3 hrs intervals for up to 48 hrs relative to control
Sapajus apella [19] = experiment: Iron clearing efficiency in bile duct cannulated Cebus apella assessed as clearance of iron in feces at 150 umol/kg, sc measured at 3 hrs intervals for up to 48 hrs relative to control; format: functional
Rattus norvegicus [20] = experiment: Iron clearing efficiency in bile duct cannulated Sprague-Dawley rat assessed as clearance of iron in urine at 150 umol/kg, sc measured at 3 hrs intervals for up to 48 hrs relative to control; format: functional
Sapajus apella [21] = experiment: Iron clearing efficiency in bile duct cannulated Cebus apella assessed as clearance of iron in urine at 150 umol/kg, sc measured at 3 hrs intervals for up to 48 hrs relative to control; format: functional
Sapajus apella [22] = experiment: Iron clearing efficiency in […] Cebus apella assessed as clearance of iron in feces at 75 umol/kg, po […] relative to control; format: functional
Method in brief: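 Cebus apella monkeys (3.5–6.5 kg) were iron-overloaded with intravenous iron dextran to about 500 mg Fe/kg, reaching serum transferrin saturation of 70–80%. At least 60 days elapsed before use. Chelator was given at 75 µmol/kg po or sc, with the same animals dosed by both routes. Feces and urine were collected at 24 h intervals from 4 days before to 5 days after dosing, and iron was measured by flame absorption spectroscopy. ICE = 2-day post-drug output minus 4-day mean baseline, divided by theoretical output (2:1 ligand:Fe), as %. Mean ± SEM.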

Rattus norvegicus [23] = experiment: Drug metabolism in Sprague-Dawley rat liver assessed as (S)-4'-(HO)-DADFT level at 300 umol/kg, sc after 8 hrs; format: ADME, organism-based; conditions: in vivo
Rattus norvegicus [24] = experiment: Drug metabolism in Sprague-Dawley rat plasma assessed as (S)-4'-(HO)-DADFT-PEA level at 300 umol/kg, sc up to 8 hrs by HPLC analysis; format: ADME, organism-based; conditions: in vivo; method in brief: as §2
Rattus norvegicus [25] = experiment: Drug metabolism in Sprague-Dawley rat liver assessed as (S)-4'-(HO)-DADFT-PEAA level at 300 umol/kg, sc up to 8 hrs by HPLC analysis; format: ADME, organism-based; conditions: in vivo; method in brief: as §2
Rattus norvegicus [26] = experiment: Drug metabolism in Sprague-Dawley rat plasma assessed as (S)-4'-(HO)-DADFT-PEAA level at 300 umol/kg, sc up to 8 hrs by HPLC analysis; format: ADME, organism-based; conditions: in vivo; method in brief: as §2
Rattus norvegicus [27] = experiment: Drug metabolism in Sprague-Dawley rat kidney assessed as (S)-4'-(HO)-DADFT-PEA level at 300 umol/kg, sc up to 8 hrs by HPLC analysis; format: ADME, organism-based; conditions: in vivo; method in brief: as §2
Rattus norvegicus [28] = experiment: Drug metabolism in Sprague-Dawley rat heart assessed as (S)-4'-(HO)-DADFT-PEA level at 300 umol/kg, sc up to 8 hrs by HPLC analysis; format: ADME, organism-based; conditions: in vivo; method in brief: as §2
[29] = Drug metabolism in Sprague-Dawley rat plasma assessed as parent compound level at 300 umol/kg, sc after 0.5 hrs by HPLC analysis; format: ADME, organism-based; conditions: read-out: Stability
Method in brief: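 Rats (male Sprague-Dawley, 250–350 g) were dosed sc once with the monosodium salt, 300 µmol/kg, three animals per time point up to 8 h. Plasma came from citrated cardiac blood; liver was frozen after CO2 euthanasia. Parent and metabolites were quantified by HPLC with UV at 310 nm against linear calibration curves (detection limit 0.25 µM, linear 1–1000 µM). Data are means.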

Rattus norvegicus [30] = experiment: Drug metabolism in Sprague-Dawley rat liver assessed as (S)-4'-(HO)-DADFT-PEA level at 300 umol/kg, sc up to 8 hrs by HPLC analysis; format: ADME, organism-based; conditions: in vivo; method in brief: as §2
Rattus norvegicus [31] = experiment: Drug metabolism in Sprague-Dawley rat pancreas assessed as (S)-4'-(HO)-DADFT-PEA level at 300 umol/kg, sc up to 8 hrs by HPLC analysis; format: ADME, organism-based; conditions: in vivo; method in brief: as §2

Structure (SMILES): COCCOCCOc1ccc(C2=N[C@@](C)(C(=O)[O-])CS2)c(O)c1.[Na+]
Activity (Sapajus apella [1]): 17%

Structure (SMILES): C[C@]1(C(=O)O)CSC(c2cccc(O)c2O)=N1
Activity (Sapajus apella [2]): 23.1%
Activity (Sapajus apella [3]): 17%
Activity (Sapajus apella [4]): 83%

Structure (SMILES): COc1ccc(C2=N[C@@](C)(C(=O)O)CS2)c(O)c1
Activity (Rattus norvegicus [5]): 6.6%

Drug metabolism (Rattus norvegicus [7]): metabolite_detected
Drug metabolism (Rattus norvegicus [8]): metabolite_notdetected
Drug metabolism (Rattus norvegicus [10]): metabolite_detected
Drug metabolism (Rattus norvegicus [12]): metabolite_detected
Structure (SMILES): C[C@]1(C(=O)O)CSC(c2ccc(OCCOCCO)cc2O)=N1
Activity (Rattus norvegicus [6]): 2%
Activity (Rattus norvegicus [9]): 98%
Activity (Sapajus apella [11]): 54%
Activity (Sapajus apella [1]): 46%

Structure (SMILES): C[C@]1(C(=O)O)CSC(c2ccc(OCCOCC(=O)O)cc2O)=N1
Activity (Rattus norvegicus [6]): 0%
Activity (Rattus norvegicus [9]): 100%
Activity (Sapajus apella [11]): 51%
Activity (Sapajus apella [1]): 49%

Structure (SMILES): COCCCCCCOc1ccc(C2=N[C@@](C)(C(=O)O)CS2)c(O)c1
Activity (Rattus norvegicus [6]): 1%
Activity (Rattus norvegicus [9]): 99%

Structure (SMILES): C[C@]1(C(=O)O)CSC(c2ccc(OCCCCCC(=O)O)cc2O)=N1
Activity (Rattus norvegicus [6]): 6%
Activity (Rattus norvegicus [9]): 94%
Activity (Sapajus apella [11]): 82%
Activity (Sapajus apella [1]): 18%

Structure (SMILES): C[C@]1(C(=O)O)CSC(c2ccc(OCCCC(=O)O)cc2O)=N1
Activity (Rattus norvegicus [6]): 11%
Activity (Rattus norvegicus [9]): 89%
Activity (Sapajus apella [11]): 97%
Activity (Sapajus apella [1]): 3%

Structure (SMILES): C[C@]1(C(=O)O)CSC(c2ccc(OCC(=O)O)cc2O)=N1
Activity (Rattus norvegicus [6]): 11%
Activity (Rattus norvegicus [9]): 89%
Activity (Sapajus apella [11]): 60%
Activity (Sapajus apella [1]): 40%

Structure (SMILES): C[C@]1(C(=O)[O-])CSC(c2ccc(OCCOCC(=O)O)cc2O)=N1.[Na+]
Activity (Sapajus apella [13]): 16%
Activity (Rattus norvegicus [14]): 99%
Activity (Rattus norvegicus [15]): 1%
Activity (Sapajus apella [16]): 84%

Structure (SMILES): C[C@]1(C(=O)[O-])CSC(c2ccc(OCCCCCC(=O)O)cc2O)=N1.[Na+]
Ratio [17]: 1.2
Activity (Sapajus apella [13]): 31%
Activity (Rattus norvegicus [14]): 96%
Activity (Rattus norvegicus [15]): 4%
Activity (Sapajus apella [16]): 69%

Structure (SMILES): C[C@]1(C(=O)[O-])CSC(c2ccc(OCCCC(=O)O)cc2O)=N1.[Na+]
Activity (Sapajus apella [13]): 22%
Activity (Rattus norvegicus [14]): 95%
Activity (Rattus norvegicus [15]): 5%
Activity (Sapajus apella [16]): 78%

Structure (SMILES): C[C@]1(C(=O)[O-])CSC(c2ccc(OCC(=O)O)cc2O)=N1.[Na+]
Activity (Sapajus apella [13]): 47%
Activity (Rattus norvegicus [14]): 94%
Activity (Sapajus apella [16]): 53%

Structure (SMILES): COCCOCCOCCOc1ccc(C2=N[C@@](C)(C(=O)O)CS2)c(O)c1
Activity (Rattus norvegicus [5]): 5.5%

Structure (SMILES): COCCOCCOCCOc1cccc(C2=N[C@@](C)(C(=O)O)CS2)c1O [DEFERITAZOLE]
Activity (Sapajus apella [2]): 23%
Activity (Sapajus apella [3]): 5%
Activity (Sapajus apella [4]): 95%

Structure (SMILES): CC(=O)N(O)CCCCCNC(=O)CCC(=O)N(O)CCCCCNC(=O)CCC(=O)N(O)CCCCCN [DEFEROXAMINE]
Activity (Rattus norvegicus [18]): 74%
Activity (Sapajus apella [19]): 45%
Activity (Rattus norvegicus [20]): 26%
Activity (Sapajus apella [21]): 55%

Drug metabolism (Rattus norvegicus [23]): metabolite_notdetected
Drug metabolism (Rattus norvegicus [7]): metabolite_notdetected
Drug metabolism (Rattus norvegicus [24]): metabolite_detected
Drug metabolism (Rattus norvegicus [25]): metabolite_notdetected
Drug metabolism (Rattus norvegicus [10]): metabolite_notdetected
Drug metabolism (Rattus norvegicus [26]): metabolite_notdetected
Drug metabolism (Rattus norvegicus [12]): metabolite_notdetected
Drug metabolism (Rattus norvegicus [27]): metabolite_detected
Drug metabolism (Rattus norvegicus [28]): metabolite_detected
remaining at 0.5 h [29]: 95%
Drug metabolism (Rattus norvegicus [30]): metabolite_detected
Drug metabolism (Rattus norvegicus [31]): metabolite_detected
Structure (SMILES): COCCOCCOc1ccc(C2=N[C@@](C)(C(=O)O)CS2)c(O)c1 [SP-420]
Activity (Rattus norvegicus [6]): 3%
Activity (Sapajus apella [22]): 93%
Activity (Rattus norvegicus [9]): 97%
